In ChEMBL document CHEMBL1148512, “Fluorophor-labeled spermidine derivatives as fluorescent markers in optical tumor imaging” (Bioorg Med Chem Lett, 2006):
Active and inactive are the calls of the source. The rule behind the calls is not given here.

Columns and labels:
B16 [1] = assay: Increase in fluorescence in mouse B16 cells after 24 hrs relative to control; type: functional, cell-based
Summary of the method: (§1)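 Quantitative uptake assay: tumour cells incubated with dye for 24 h. Cell-associated fluorescence is expressed as percent increase over unlabelled tumour cells.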

MH3924A [2] = assay: Increase in fluorescence in rat MH3924A cells after 24 hrs relative to control; type: functional, cell-based; summary of the method: as §1
Mus musculus [3] = species on record: Mus musculus; assay: Distribution in lung of MH3924A hepatoma bearing nude Balc C nu/nu mouse by fluorescence imaging; type: ADME, organism-based; details: in vivo
Summary of the method: (§2)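 Male Balb/c nu/nu nude mice (about 20 g) carrying subcutaneous MH3924A rat hepatoma (3–8 mm diameter). Dye given as an iv bolus via lateral tail vein, 500 lmol/kg; PBS-injected controls. Under ip ketamine/xylazine (1 mL/kg), open surgery with chest or abdominal incision. Cooled CCD imaging at 10 min, 1 h and 4 h, 60 s exposure, about 5 cm distance. Photon counts summed per equal-size region of interest (11.6 mm2) over 1 min.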

Mus musculus [4] = species on record: Mus musculus; assay: Distribution in bladder of MH3924A hepatoma bearing nude Balc C nu/nu mouse by fluorescence imaging; type: ADME, organism-based, Urinary bladder; details: in vivo; summary of the method: as §2
MH3924A [5] = assay: Cellular uptake in rat MH3924A cells xenografted in nude Balc C nu/nu mouse by fluorescence imaging; type: ADME, cell-based; details: in vivo; summary of the method: as §2
Mus musculus [6] = species on record: Mus musculus; assay: Distribution in muscle of MH3924A hepatoma bearing nude Balc C nu/nu mouse by fluorescence imaging; type: ADME, organism-based, Muscle tissue; details: in vivo; summary of the method: as §2
MH3924A [7] = assay: Cellular uptake in rat MH3924A cells; type: ADME, cell-based
Summary of the method: (§3)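 Cultured tumour cells grown on coverslips, incubated with 50 µM dye conjugate for 1, 4 and 24 h, then imaged by confocal laser scanning microscopy. Parallel incubations were run with benzyl viologen, a polyamine uptake inhibitor. B16 cells were also co-cultured with 3T3YMT-MP non-tumour cells, which express yellow fluorescent protein in mitochondria. Unlabelled cells served as reference.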

B16 [8] = assay: Cellular uptake in mouse B16 cells; type: ADME, cell-based; summary of the method: as §3
B16 [9] = assay: Cytotoxicity against mouse B16 cells assessed as inhibition of colony formation at 25 uM after 4 hrs; type: functional, cell-based
Summary of the method: (§4)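 Colony forming assay in MH3924A and B16 cells. Cells were exposed to dye for 4 h (1–250 µM tested across dyes) and colonies were scored 8 days later. Colony formation is expressed as percent of untreated controls.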

MH3924A [10] = assay: Cytotoxicity against rat MH3924A cells assessed as inhibition of colony formation at 25 uM after 4 hrs; type: functional, cell-based; summary of the method: as §4

| Compound | Drug uptake (B16 [1]) [%] | Drug uptake (MH3924A [2]) [%] | Drug uptake (Mus musculus [3]) | Drug uptake (Mus musculus [4]) | Drug uptake (MH3924A [5]) | Drug uptake (Mus musculus [6]) | Drug uptake (MH3924A [7]) | Drug uptake (B16 [8]) | Activity (B16 [9]) | Activity (MH3924A [10]) |
| --- | --- | --- | --- | --- | --- | --- | --- | --- | --- | --- |
| CNc1ccccc1C(=O)NCCCCNCCCN | 19 | 16 | Not Active | Active | Active | Not Active | Active |  |  |  |
| Cc1cc2cc3cc(C)c(NC(=O)CC(N)C(=O)NCCCCNCCCN)cc3nc2cc1N (stereo not drawn) [ASPARTYL(ACRIDINE YELLOW G)SPERMIDINE] |  |  |  |  |  |  | Active | Active | Active | Active |
| NCCCNCCCCNC(=O)C[C@H](NC(=O)c1ccc(-c2c3ccc(=O)cc-3oc3cc(O)ccc23)c(C(=O)O)c1)C(=O)NCC(=O)NCC(N)=O |  |  |  |  |  |  | Not Active | Not Active |  |  |
